# In PMC9302689 (British Journal of Clinical Pharmacology, 2022):
# Experiments:
# [1] = Pharmacokinetics, first-in-human single ascending dose study; format: in vivo; details: n = 8
# In short: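 Healthy men received a single fasted dose of 3–200 mg, with 8 on active drug per cohort. Plasma was sampled pre-dose and at 0.25–36 h. Drug was quantified by validated LC–MS/MS (LLOQ 1.00 ng/mL). Cmax, tmax, t1/2, AUClast and AUC∞ were calculated by noncompartmental analysis using actual elapsed sampling times.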
# healthy male subjects = assay: VAS Bowdle; format: in vivo, human; details: 12-hour post-dose period
# In short: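 Psychedelic effects were rated on 13 lines scored from 0 (not at all) to 100 mm (extremely), twice pre-dose and at 0.5–10 h post-dose. Change from baseline over 12 h was analysed by MMRM with baseline as covariate. The 3 mg dose group, not placebo, served as the reference.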
# μ receptor = μ receptor (Homo sapiens, UniProt P35372); assay: In vitro binding affinity, μ receptor
# Sequence of μ receptor (P35372 whole entry, the tested form may be a part): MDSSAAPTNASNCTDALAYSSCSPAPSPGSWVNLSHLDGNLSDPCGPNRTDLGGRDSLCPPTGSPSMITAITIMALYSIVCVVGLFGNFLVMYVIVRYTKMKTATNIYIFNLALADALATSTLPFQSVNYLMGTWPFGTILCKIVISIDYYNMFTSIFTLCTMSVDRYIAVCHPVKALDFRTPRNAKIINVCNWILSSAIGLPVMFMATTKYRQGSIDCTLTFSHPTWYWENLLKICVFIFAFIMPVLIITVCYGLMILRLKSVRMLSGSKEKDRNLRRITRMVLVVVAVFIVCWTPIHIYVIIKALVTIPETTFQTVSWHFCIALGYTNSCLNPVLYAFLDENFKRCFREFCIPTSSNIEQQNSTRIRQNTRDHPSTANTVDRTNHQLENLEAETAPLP
# [2] = tested on: dopamine release induced by infusion of NMDA in the striatum; assay: NMDA-induced dopamine release in the striatum; format: in vivo; details: rats, oral dose of 10 mg/kg
# dogs = assay: Preclinical dog cardiovascular study; format: in vivo; details: any dose
# neuronal abnormalities = assay: Preclinical test for neuronal abnormalities; format: in vivo; details: up to a HED of 3360 mg
smiles,measurement,setting,value
"CN1CCC23CCCCC2C1Cc1ccc(C(N)=O)cc13 (stereo not drawn) [ALKS 7119, (9α, 13α)‐17‐methylmorphinan‐3‐carboxamide]","Cmax, range",[1]; 125 mg single oral dose,315.00 to 745.00 ng/mL
same,Cmax/dose,[1]; 125 mg single oral dose,3.58
same,"t1/2, mean (SD)",[1]; 125 mg single oral dose,7.26 (0.99) h
same,"t1/2, range",[1]; 125 mg single oral dose,6.06 to 8.72 h
same,"tmax, median",[1]; 125 mg single oral dose,2.00 h
same,"tmax, range",[1]; 125 mg single oral dose,2.00 to 4.00 h
same,AUC infinite/dose,[1]; 150 mg single oral dose,30.22
same,"AUClast, mean (SD)",[1]; 150 mg single oral dose,4361.53 (782.96) hr*ng/ml
same,"AUClast, range",[1]; 150 mg single oral dose,3622.31 to 6015.06 ng·h/mL
same,"AUC∞, mean (SD)",[1]; 150 mg single oral dose,4533.66 (862.77) hr*ng/ml
same,"AUC∞, range",[1]; 150 mg single oral dose,3790.65 to 6362.63 ng·h/mL
same,"Cmax, mean (SD)",[1]; 150 mg single oral dose,413.38 (65.38) ng/ml
same,"Cmax, range",[1]; 150 mg single oral dose,314.00 to 540.00 ng/mL
same,Cmax/dose,[1]; 150 mg single oral dose,2.76
same,"t1/2, mean (SD)",[1]; 150 mg single oral dose,7.53 (0.88) h
same,"t1/2, range",[1]; 150 mg single oral dose,6.10 to 8.51 h
same,"tmax, median",[1]; 150 mg single oral dose,2.00 h
same,"tmax, range",[1]; 150 mg single oral dose,1.00 to 4.00 h
same,AUC infinite/dose,[1]; 175 mg single oral dose,34.02
same,"AUClast, mean (SD)",[1]; 175 mg single oral dose,5754.94 (1013.23) hr*ng/ml
same,"AUClast, range",[1]; 175 mg single oral dose,4681.45 to 7356.86 ng·h/mL
same,"AUC∞, mean (SD)",[1]; 175 mg single oral dose,5954.09 (1047.00) hr*ng/ml
same,"AUC∞, range",[1]; 175 mg single oral dose,4820.27 to 7488.93 ng·h/mL
same,"Cmax, mean (SD)",[1]; 175 mg single oral dose,660.63 (167.66) ng/ml
same,"Cmax, range",[1]; 175 mg single oral dose,451.00 to 893.00 ng/mL
same,Cmax/dose,[1]; 175 mg single oral dose,3.78
same,"t1/2, mean (SD)",[1]; 175 mg single oral dose,7.48 (0.87) h
same,"t1/2, range",[1]; 175 mg single oral dose,5.91 to 8.83 h
same,"tmax, median",[1]; 175 mg single oral dose,2.01 h
same,"tmax, range",[1]; 175 mg single oral dose,1.02 to 4.00 h
same,AUC infinite/dose,[1]; 200 mg single oral dose,33.61
same,"AUClast, mean (SD)",[1]; 200 mg single oral dose,6490.47 (1144.87) hr*ng/ml
same,"AUClast, range",[1]; 200 mg single oral dose,5120.43 to 8737.25 ng·h/mL
same,"AUC∞, mean (SD)",[1]; 200 mg single oral dose,6721.82 (1227.19) hr*ng/ml
same,"AUC∞, range",[1]; 200 mg single oral dose,5273.49 to 9126.15 ng·h/mL
same,"Cmax, mean (SD)",[1]; 200 mg single oral dose,656.00 (104.74) ng/ml
same,"Cmax, range",[1]; 200 mg single oral dose,491.00 to 795.00 ng/mL
same,Cmax/dose,[1]; 200 mg single oral dose,3.28
same,"t1/2, mean (SD)",[1]; 200 mg single oral dose,7.35 (0.58) h
same,"t1/2, range",[1]; 200 mg single oral dose,6.72 to 8.33 h
same,"tmax, median",[1]; 200 mg single oral dose,3.00 h
same,"tmax, range",[1]; 200 mg single oral dose,1.00 to 4.00 h
same,"VAS Bowdle “external perception”, LSM CFB",healthy male subjects; 3 mg single oral dose,0.00
same,"VAS Bowdle “feeling high”, LSM CFB",healthy male subjects; 3 mg single oral dose,0.00
same,"VAS Bowdle “internal perception”, LSM CFB",healthy male subjects; 3 mg single oral dose,0.00
same,"VAS Bowdle “external perception”, LSM CFB",healthy male subjects; 10 mg single oral dose,0.00
same,"VAS Bowdle “feeling high”, LSM CFB",healthy male subjects; 10 mg single oral dose,0.00
same,"VAS Bowdle “internal perception”, LSM CFB",healthy male subjects; 10 mg single oral dose,0.00
same,"VAS Bowdle “external perception”, LSM CFB",healthy male subjects; 25 mg single oral dose,0.00
same,"VAS Bowdle “feeling high”, LSM CFB",healthy male subjects; 25 mg single oral dose,0.00
same,"VAS Bowdle “internal perception”, LSM CFB",healthy male subjects; 25 mg single oral dose,0.00
same,"VAS Bowdle “external perception”, LSM CFB",healthy male subjects; 50 mg single oral dose,0.00
same,"VAS Bowdle “feeling high”, LSM CFB",healthy male subjects; 50 mg single oral dose,0.00
same,"VAS Bowdle “internal perception”, LSM CFB",healthy male subjects; 50 mg single oral dose,0.00
same,"VAS Bowdle “external perception”, LSM CFB",healthy male subjects; 75 mg single oral dose,0.00
same,"VAS Bowdle “feeling high”, LSM CFB",healthy male subjects; 75 mg single oral dose,0.00
same,"VAS Bowdle “internal perception”, LSM CFB",healthy male subjects; 75 mg single oral dose,0.00
same,"VAS Bowdle “external perception”, LSM CFB",healthy male subjects; 100 mg single oral dose,0.00
same,"VAS Bowdle “feeling high”, LSM CFB",healthy male subjects; 100 mg single oral dose,0.00
same,"VAS Bowdle “internal perception”, LSM CFB",healthy male subjects; 100 mg single oral dose,0.00
same,"VAS Bowdle “external perception”, LSM CFB",healthy male subjects; 125 mg single oral dose,0.00
same,"VAS Bowdle “feeling high”, LSM CFB",healthy male subjects; 125 mg single oral dose,0.00
same,"VAS Bowdle “internal perception”, LSM CFB",healthy male subjects; 125 mg single oral dose,0.00
same,"VAS Bowdle “external perception”, LSM CFB",healthy male subjects; 150 mg single oral dose,0.00
same,"VAS Bowdle “feeling high”, LSM CFB",healthy male subjects; 150 mg single oral dose,0.00
same,"VAS Bowdle “internal perception”, LSM CFB",healthy male subjects; 150 mg single oral dose,0.00
same,"VAS Bowdle “external perception”, LSM CFB",healthy male subjects; 175 mg single oral dose,0.00
same,"VAS Bowdle “feeling high”, LSM CFB",healthy male subjects; 175 mg single oral dose,0.00
same,"VAS Bowdle “internal perception”, LSM CFB",healthy male subjects; 175 mg single oral dose,0.00
same,"VAS Bowdle “external perception”, LSM CFB",healthy male subjects; 200 mg single oral dose,0.00
same,"VAS Bowdle “feeling high”, LSM CFB",healthy male subjects; 200 mg single oral dose,0.00
same,"VAS Bowdle “internal perception”, LSM CFB",healthy male subjects; 200 mg single oral dose,0.00
same,Affinity for μ receptor lower than for SERT,μ receptor,17 fold
same,Ki,"μ receptor; read-out: Ki, μ receptor, preclinical in vitro panel",600 nM
same,Effect on dopamine release induced by NMDA infusion in the striatum,[2],completely blocked dopamine release
same,QT intervals,dogs,No changes in QT intervals
same,Potential to induce neuronal abnormalities,neuronal abnormalities,no potential to induce neuronal abnormalities
